# Measured values reported in ChEMBL document CHEMBL5357046, “Sirtuin 1-activating derivatives belonging to the anilinopyridine class displaying in vivo cardioprotective activities” (2024).
# The source made the active and inactive calls. The calls are words filed in the database; no cut-off is given here.
# Columns and labels:
# [1] = target: T1, NAD-dependent protein deacetylase sirtuin-1 (Homo sapiens) (UniProt Q96EB6); test: Activation of human recombinant SIRT1 at 3 to 100 uM by fluorescence based spectrofluorometer analysis; details: filed as activator, dose 3-100 µM
# T1 sequence (whole entry): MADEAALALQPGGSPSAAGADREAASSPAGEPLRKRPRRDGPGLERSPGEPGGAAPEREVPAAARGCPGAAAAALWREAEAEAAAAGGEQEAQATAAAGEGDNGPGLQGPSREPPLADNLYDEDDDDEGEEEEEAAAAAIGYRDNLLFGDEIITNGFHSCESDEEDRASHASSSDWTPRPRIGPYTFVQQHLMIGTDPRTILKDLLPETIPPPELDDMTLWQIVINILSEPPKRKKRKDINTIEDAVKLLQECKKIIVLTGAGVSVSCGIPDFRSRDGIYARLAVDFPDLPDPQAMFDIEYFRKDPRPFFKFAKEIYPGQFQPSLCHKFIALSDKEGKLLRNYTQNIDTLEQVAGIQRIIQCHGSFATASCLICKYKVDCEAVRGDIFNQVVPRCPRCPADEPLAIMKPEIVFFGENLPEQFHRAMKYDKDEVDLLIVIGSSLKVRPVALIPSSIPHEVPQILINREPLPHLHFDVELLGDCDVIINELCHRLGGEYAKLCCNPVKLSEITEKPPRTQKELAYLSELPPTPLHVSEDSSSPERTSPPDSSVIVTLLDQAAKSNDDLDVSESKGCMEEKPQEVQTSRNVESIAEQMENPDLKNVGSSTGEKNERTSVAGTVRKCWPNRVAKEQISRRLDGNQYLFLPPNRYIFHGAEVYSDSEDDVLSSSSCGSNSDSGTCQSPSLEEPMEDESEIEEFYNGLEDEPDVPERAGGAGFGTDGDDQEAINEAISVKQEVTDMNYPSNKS
# [2] = target: T1, NAD-dependent protein deacetylase sirtuin-1 (Homo sapiens); test: Activation of human recombinant SIRT1 by fluorescence based spectrofluorometer analysis; details: filed as activator, dose 3-100 µM
# Rattus norvegicus [3] = test: Cardioprotective activity against acute myocardial infarction Wistar rat model assessed as reduction in percentage of ischemic area to total area of left ventricle at 10 mg/kg, ip by ECG analysis; type: functional; design: scale not given: the % may be the effect or the level left
# How it was run: (§1)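 Adult male Wistar rats (350–450 g) dosed i.p. 2 h before surgery (vehicle DMSO 1 ml kg⁻¹), then anaesthetized with thiopental (70 mg kg⁻¹ i.p.). LAD occluded 30 min (ST elevation on ECG, cyanosis) then reperfused 120 min. Hearts washed on Langendorff, LV sliced and stained with TTC 1% at 37 °C for 20 min; infarct area/LV area by planimetry. n = 5 per group.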
# [4] = target: T1, NAD-dependent protein deacetylase sirtuin-1 (Homo sapiens); test: Activation of human recombinant SIRT1 at 3 uM by fluorescence based spectrofluorometer analysis
# Rattus norvegicus [5] = test: Cardioprotective activity against acute myocardial infarction Wistar rat model assessed as reduction in percentage of ischemic area to total area of left ventricle at 0.1 mg/kg, ip by ECG analysis; type: functional; design: scale not given: the % may be the effect or the level left; how it was run: as §1
Activity [1],Activity [2],Activity [4],Compound,Activity (Rattus norvegicus [3]) [%],Activity (Rattus norvegicus [5]) [%]
Active,–,–,Oc1cccc(Nc2cc(-c3cccc(O)c3)ccn2)c1,–,–
Active,Dose-Dependent Effect,–,Oc1ccc(Nc2cccc(-c3cccc(O)c3)n2)cc1,–,–
–,–,–,Oc1ccc(/C=C/c2cc(O)cc(O)c2)cc1 [RESVERATROL],30,–
–,Dose-Dependent Effect,inactive,Oc1cccc(Nc2ccnc(-c3cccc(O)c3)c2)c1,–,–
Active,Dose-Dependent Effect,–,Oc1ccc(Nc2cccc(-c3ccc(O)cc3)n2)cc1,–,28
Active,Dose-Dependent Effect,–,Oc1cccc(Nc2cccc(-c3cccc(O)c3)n2)c1,–,–
Active,Dose-Dependent Effect,–,Oc1ccc(-c2cccc(Nc3cccc(O)c3)n2)cc1,6,–
